Results on 27 compounds are retold here after ChEMBL document CHEMBL4622925, “N1-Substituted benzimidazole scaffold for farnesoid X receptor (FXR) agonists accompanying prominent selectivity against vitamin D receptor (VDR)” (Bioorg Med Chem, 2020).

Series [1] concerns the target T1, Vitamin D3 receptor (Homo sapiens, UniProt P11473).
T1 sequence (P11473 whole entry): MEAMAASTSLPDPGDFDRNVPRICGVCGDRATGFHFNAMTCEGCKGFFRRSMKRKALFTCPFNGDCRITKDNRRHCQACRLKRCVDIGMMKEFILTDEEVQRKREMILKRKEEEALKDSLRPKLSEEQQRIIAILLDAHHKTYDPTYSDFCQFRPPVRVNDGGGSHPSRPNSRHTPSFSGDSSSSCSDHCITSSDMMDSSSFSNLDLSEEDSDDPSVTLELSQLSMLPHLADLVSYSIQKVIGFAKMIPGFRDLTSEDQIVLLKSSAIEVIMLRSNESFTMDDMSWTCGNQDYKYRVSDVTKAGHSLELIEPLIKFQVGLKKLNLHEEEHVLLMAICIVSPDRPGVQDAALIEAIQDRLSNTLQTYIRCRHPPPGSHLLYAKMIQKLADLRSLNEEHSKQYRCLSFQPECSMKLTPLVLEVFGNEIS
The experiment in a line: Antagonist activity at human VDR transfected in HEK293T cells measured after 24 hrs by luciferase reporter gene assay. Format: cell-based, HEK-293T. For orientation: In a reporter assay the amount or activity of a reporter protein is the signal.

Series [2] concerns Huh-7. Briefly: Cytotoxicity against human HuH7 cells assessed as cell viability by MTT assay. Format: cell-based. A general note: Tetrazolium assays rely on reduction of a dye to a coloured formazan, in cell work by metabolically active cells.
Series [3] relates to HEK-293T. Briefly: Cytotoxicity against human HEK293T cells assessed as cell viability by MTT assay. Format: cell-based.
Series [4] in a line: Cytotoxicity against mouse ST-2 cells assessed as cell viability upto 5 uM incubated for 12 days by WST-8 assay. Format: cell-based. The settings on record: 288 h. In outline: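 ST-2 mesenchymal stem cells kept 12 days in RPMI-1640 medium containing compound at 0–10 μM. Viability read by WST-8 assay and expressed relative to untreated (0 μM) cells set as 100%. Means ± S.D., n=5.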

The target in series [5] is T2, Bile acid receptor (Homo sapiens, UniProt Q96RI1).
T2 sequence (Q96RI1 whole entry): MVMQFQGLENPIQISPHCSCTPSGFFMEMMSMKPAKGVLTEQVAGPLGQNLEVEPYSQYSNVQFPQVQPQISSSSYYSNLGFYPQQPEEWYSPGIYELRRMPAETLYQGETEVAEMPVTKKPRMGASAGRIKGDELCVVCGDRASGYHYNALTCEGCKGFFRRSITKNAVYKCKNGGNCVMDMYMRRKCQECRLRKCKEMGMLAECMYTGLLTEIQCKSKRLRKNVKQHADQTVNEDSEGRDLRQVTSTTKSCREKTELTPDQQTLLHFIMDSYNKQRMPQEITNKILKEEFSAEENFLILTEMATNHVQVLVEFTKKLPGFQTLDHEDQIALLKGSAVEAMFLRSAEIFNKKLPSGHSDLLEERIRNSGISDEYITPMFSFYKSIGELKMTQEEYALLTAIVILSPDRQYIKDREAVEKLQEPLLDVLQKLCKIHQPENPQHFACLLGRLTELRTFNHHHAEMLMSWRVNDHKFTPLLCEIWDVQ
Briefly: Agonist activity at GST-fused FXR-LBD (unknown origin) incubated with Fluorecein-SRC2-2 coactivator peptide as substrate by TR-FRET assay. A general note: TR-FRET usually uses a lanthanide donor and a delayed reading to cut background.

In series [6] the target is T2, Bile acid receptor. The experiment in a line: Agonist activity at human FXR expressed in human HuH7 cells by luciferase reporter gene assay. Format: cell-based, Huh-7.

A value given as a limit tells only on which side of the number the result lay.

As a reminder, the IC50 is the midpoint of a concentration-inhibition curve. In general, EC50 refers to the concentration giving half of the maximal effect. Read a low EC50 as an effect from little substance.

Regarding `CC(=O)N1CCC(n2c(-c3ccc(OCc4c(-c5c(Cl)cccc5Cl)noc4C(C)C)cc3)nc3ccc(C(=O)O)cc32)CC1`, the concentration for half-maximal inhibition (IC50) in series [1] is > 10000 nM. The Activity entry in series [2] and in series [3] was “Toxic” throughout.

For the compound `CC(=O)C1CCC(Cn2c(-c3ccc(OCc4c(-c5c(Cl)cccc5Cl)noc4C(C)C)cc3)nc3ccc(C(=O)O)cc32)CC1` (stereo not drawn), the concentration for half-maximal inhibition (IC50) in series [1] is > 10000 nM. For the same compound, the Activity result in series [2] and in series [3] was “Toxic” in each case.

Consider `CC(C)Cn1c(-c2ccc(OCc3c(-c4c(Cl)cccc4Cl)noc3C(C)C)cc2)nc2ccc(C(=O)O)cc21`, for which the Activity entry in series [2] and in series [3] was “Toxic” throughout.

With `CC(C)c1onc(-c2c(Cl)cccc2Cl)c1COc1ccc(-c2nc3ccc(C(=O)O)cc3n2C2CCCC2)cc1`, the Activity entry in series [2] and in series [3] was “Toxic” throughout.

Turning to `CCC(CC)n1c(-c2ccc(OCc3c(-c4c(Cl)cccc4Cl)noc3C(C)C)cc2)nc2ccc(C(=O)O)cc21`, the Activity entry is “Non-Toxic” in series [4], “Toxic” in series [2] and “Toxic” in series [3].

As for `CC(C)c1onc(-c2c(Cl)cccc2Cl)c1COc1ccc(-c2nc3ccc(C(=O)O)cc3n2C)cc1`, the Activity result in series [2] and in series [3] was “Toxic” in each case.

Turning to `CC(C)c1onc(-c2c(Cl)cccc2Cl)c1COc1ccc(-c2nc3ccc(C(=O)O)cc3n2C2CC2)cc1`, the Activity result in series [2] and in series [3] was “Toxic” each time.

With `CC(C)c1onc(-c2c(Cl)cccc2Cl)c1COc1ccc(-c2nc3ccc(C(=O)O)cc3n2C(C)C)cc1`, the Activity entry in series [2] and in series [3] was “Toxic” in each case.

`CCC(CC)n1c(-c2ccc(OCc3c(-c4c(Cl)cccc4Cl)noc3C(C)C)cc2Cl)nc2ccc(C(=O)O)cc21`: the 50% effective concentration (EC50) in series [5] is 21.6 nM; in series [6], 1.6 nM. The Activity entry in series [2] and in series [3] was “Toxic” throughout.

For the compound `CCCC(CCC)n1c(-c2ccc(OCc3c(-c4c(Cl)cccc4Cl)noc3C(C)C)cc2)nc2ccc(C(=O)O)cc21`, the IC50 in series [1] was > 10000 nM. Besides, the Activity result in series [2] and in series [3] was “Toxic” in each case.

As for `CCC(CC)n1c(-c2ccc(OCc3c(-c4c(Cl)cccc4Cl)noc3C(C)C)cc2F)nc2ccc(C(=O)O)cc21`, in series [1], the IC50 was > 10000 nM. Moreover, the Activity result in series [2] and in series [3] was “Toxic” in each case.

For the compound `CC(C)c1onc(-c2c(Cl)cccc2Cl)c1COc1ccc(/C=C/c2cccc(C(=O)O)c2)c(Cl)c1`, the 50% inhibitory concentration (IC50) in series [1] is > 10000 nM.

As to `CC(C)c1onc(-c2c(Cl)cccc2Cl)c1COc1ccc(-c2nc3ccc(C(=O)O)cc3n2C2CCCCCC2)cc1`, the Activity entry in series [2] and in series [3] was “Toxic” in each case.

Regarding `CC(C)c1onc(-c2c(Cl)cccc2Cl)c1COc1ccc(-c2nc3ccc(C(=O)O)cc3n2C2CCCCC2)cc1`, the Activity entry in series [2] and in series [3] was “Toxic” throughout.

With `CCn1c(-c2ccc(OCc3c(-c4c(Cl)cccc4Cl)noc3C(C)C)cc2)nc2ccc(C(=O)O)cc21`, the Activity entry in series [2] and in series [3] was “Toxic” throughout.

As to `CC(C)c1onc(-c2c(Cl)cccc2Cl)c1COc1ccc(-c2nc3ccc(C(=O)O)cc3n2C)c(Cl)c1`, the Activity result in series [2] and in series [3] was “Toxic” in each case.

Turning to `CC(C)c1onc(-c2c(Cl)cccc2Cl)c1COc1ccc(-c2nc3ccc(C(=O)O)cc3n2CC2CC2)cc1`, the Activity result in series [2] and in series [3] was “Toxic” throughout.

Consider `CC(C)c1onc(-c2c(Cl)cccc2Cl)c1COc1ccc(-c2nc3ccc(C(=O)O)cc3n2CC2CCCCC2)c(Cl)c1`, for which the Activity entry in series [2] and in series [3] was “Toxic” throughout.

For `CC(C)c1onc(-c2c(Cl)cccc2Cl)c1COc1ccc(-c2nc3ccc(C(=O)O)cc3n2-c2ccc(F)cc2)cc1`, the Activity result in series [2] and in series [3] was “Toxic” throughout.

For `CCCn1c(-c2ccc(OCc3c(-c4c(Cl)cccc4Cl)noc3C(C)C)cc2)nc2ccc(C(=O)O)cc21`, the Activity entry in series [2] and in series [3] was “Toxic” throughout.

Regarding `CC(C)c1onc(-c2c(Cl)cccc2Cl)c1COc1ccc(-c2nc3ccc(C(=O)O)cc3n2CC2CCCCC2)c(F)c1`, the Activity entry in series [2] and in series [3] was “Toxic” throughout.

As to `CC(C)c1onc(-c2c(Cl)cccc2Cl)c1COc1ccc(-c2nc3cc(C(=O)O)ccc3n2C)cc1`, the Activity entry in series [2] and in series [3] was “Toxic” each time.

As to `CC(C)c1onc(-c2c(Cl)cccc2Cl)c1COc1ccc(-c2nc3ccc(C(=O)O)cc3n2Cc2ccc(F)cc2)cc1`, the Activity result in series [2] and in series [3] was “Toxic” each time.

As for `CC(C)c1onc(-c2c(Cl)cccc2Cl)c1COc1ccc(-c2nc3ccc(C(=O)O)cc3n2CC2CCCCC2)cc1`, the figures for the Activity result in series [4], in series [2] and in series [3] were “Non-Toxic”, “Toxic” and “Toxic”, respectively.

For the compound `CC(C)c1onc(-c2c(Cl)cccc2Cl)c1COc1ccc(-c2nc3ccc(C(=O)O)cc3n2CC(C)(C)C)cc1`, the EC50 in series [5] stood at 24.8 nM; in series [6], 13 nM. For the same compound, the Activity entry in series [2] and in series [3] was “Toxic” each time.

Take `CC(C)c1onc(-c2c(Cl)cccc2Cl)c1COc1ccc(-c2nc3ccc(C(=O)O)cc3n2C)cc1Cl`: the Activity entry in series [2] and in series [3] was “Toxic” in each case.

For the compound `CC(C)c1onc(-c2c(Cl)cccc2Cl)c1COc1ccc(-c2nc3ccc(C(=O)O)cc3n2C2CCC2)cc1`, the Activity entry in series [2] and in series [3] was “Toxic” throughout.
